Test results: ChEMBL document CHEMBL2177006 (J Med Chem, 2012)
pIC50: −log10 of the molar value.

Experiments:
Beta-secretase 1 [1] = molecular target: T1, Beta-secretase 1 (Homo sapiens, UniProt P56817); test: Inhibition of human recombinant BACE1 using Glu-Ile-Asp-Leu-Met-Val-Leu-Asp as substrate incubated for 60 mins prior to substrate addition measured after 60 mins by FRET assay
Beta-secretase 1 [2] = molecular target: T1, Beta-secretase 1; test: Inhibition of BACE1 in human HEK293 cells expressing APP Swedish mutant assessed as inhibition of amyloid beta (1 to 40) production after overnight incubation by sandwich ELISA; format: cell-based
Rattus norvegicus = test: Antialzheimer activity in Sprague-Dawley rat assessed as reduction in amyloid beta 40 level in CSF at 30 mg/kg, po at 4 hrs by immunoassay relative to control; format: functional; set-up: scale not given: the % may be the effect or the level left
Method in brief: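 At the set time they were euthanized with CO2 for 2 min. CSF was drawn from the cisterna magna with a 30 gauge needle, frozen on dry ice, stored at −80 °C, then assayed for Aβ40 by Meso Scale immunoassay.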

T1 sequence (P56817 whole entry): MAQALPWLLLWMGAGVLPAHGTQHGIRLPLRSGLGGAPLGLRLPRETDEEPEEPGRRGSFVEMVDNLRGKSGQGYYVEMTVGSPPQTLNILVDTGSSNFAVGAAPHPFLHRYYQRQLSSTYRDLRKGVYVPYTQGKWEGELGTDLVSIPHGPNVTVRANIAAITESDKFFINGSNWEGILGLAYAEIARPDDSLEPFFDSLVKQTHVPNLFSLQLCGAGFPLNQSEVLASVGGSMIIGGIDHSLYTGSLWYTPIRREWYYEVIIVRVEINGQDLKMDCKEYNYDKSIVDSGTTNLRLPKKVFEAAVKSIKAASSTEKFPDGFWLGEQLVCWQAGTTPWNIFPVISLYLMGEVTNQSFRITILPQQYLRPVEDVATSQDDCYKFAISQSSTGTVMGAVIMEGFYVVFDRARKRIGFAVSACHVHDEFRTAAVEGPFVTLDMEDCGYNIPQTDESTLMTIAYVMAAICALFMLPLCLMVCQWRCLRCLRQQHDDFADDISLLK

CC(C)(C)Cc1cnc2c(c1)[C@@H](NC[C@@H](O)[C@H](Cc1ccc3c(c1)OCO3)NC(=O)c1cccnc1)CC1(CCC1)O2
pIC50 (Beta-secretase 1 [1]): 7.58
pIC50 (Beta-secretase 1 [2]): 7.17

CC(C)(C)Cc1cnc2c(c1)[C@@H](NC[C@@H](O)[C@H](Cc1ccc3c(c1)OCO3)NC(=O)c1ccc(F)nc1)CC1(CCC1)O2
pIC50 (Beta-secretase 1 [1]): 7.32
pIC50 (Beta-secretase 1 [2]): 7.16

COCC(=O)N[C@@H](Cc1ccc2c(c1)OCO2)[C@H](O)CN[C@H]1CC2(CCC2)Oc2ncc(CC(C)(C)C)cc21
pIC50 (Beta-secretase 1 [1]): 8.27
pIC50 (Beta-secretase 1 [2]): 7.77

CC(C)C(=O)N[C@@H](Cc1ccc2c(c1)OCO2)[C@H](O)CN[C@H]1CC2(CCC2)Oc2ncc(CC(C)(C)C)cc21
pIC50 (Beta-secretase 1 [2]): 6.09

CC(C)(C)Cc1cnc2c(c1)[C@@H](NC[C@@H](O)[C@H](Cc1ccc3c(c1)OCO3)NC(=O)[C@@H]1CCCO1)CC1(CCC1)O2
pIC50 (Beta-secretase 1 [1]): 7.69
pIC50 (Beta-secretase 1 [2]): 7.56

C[C@@H](F)C(=O)N[C@@H](Cc1ccc2c(c1)OCO2)[C@H](O)CN[C@H]1CC2(CCC2)Oc2ncc(CC(C)(C)C)cc21
pIC50 (Beta-secretase 1 [2]): 7.26

CC(C)(C)Cc1cnc2c(c1)[C@@H](NC[C@@H](O)[C@H](Cc1ccc3c(c1)OCO3)NC(=O)c1ccccc1F)CC1(CCC1)O2
pIC50 (Beta-secretase 1 [1]): 7.12
pIC50 (Beta-secretase 1 [2]): 5.94

CC(C)(C)Cc1cnc2c(c1)[C@@H](NC[C@@H](O)[C@H](Cc1ccc3c(c1)OCO3)NC(=O)c1cccnc1F)CC1(CCC1)O2
pIC50 (Beta-secretase 1 [1]): 7.48
pIC50 (Beta-secretase 1 [2]): 7.19

COc1ccc(C[C@H](NC(C)=O)[C@H](O)CN[C@H]2CC3(CCC3)Oc3ncc(CC(C)(C)C)cc32)cc1OC
pIC50 (Beta-secretase 1 [1]): 7.74
pIC50 (Beta-secretase 1 [2]): 8.03

CC(=O)N[C@@H](Cc1ccc(OC(F)F)c(OC(F)F)c1)[C@H](O)CN[C@H]1CC2(CCC2)Oc2ncc(CC(C)(C)C)cc21
pIC50 (Beta-secretase 1 [1]): 7.45
pIC50 (Beta-secretase 1 [2]): 6.62

CC(=O)N[C@@H](Cc1ccc2c(c1)OCO2)[C@H](O)CN[C@H]1CC2(CCC2)Oc2ncc(CC(C)(C)C)cc21
pIC50 (Beta-secretase 1 [1]): 8.10
pIC50 (Beta-secretase 1 [2]): 8.26
Activity (Rattus norvegicus): 52%
